Data set [1] deals with Epithelial discoidin domain-containing receptor 1 (Homo sapiens) (UniProt Q08345). As to the kind of experiment: Inhibition of human DDR1 at 1 uM relative to control.
Data set [2] has as its target Ephrin type-B receptor 1 (Homo sapiens) (UniProt P54762). Nature of the data set: Inhibition of human EphB1 at 1 uM relative to control.
Data set [3] deals with Tyrosine-protein kinase Yes (Homo sapiens) (UniProt P07947). Nature of the data set: Inhibition of human YES at 1 uM relative to control.
The test system of data set [4] is BaF3. As to the kind of experiment: Induction of apoptosis in mouse BA/F3 cells expressing NRAS-G12D mutant assessed as increase in cleaved caspase-3 levels at 5 uM after 24 hrs by Western blot analysis. It is filed as functional, cell-based. In short, it runs like this:
(§1)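 Cells treated 24 h with indicated concentrations (1 µM; 5 µM also used in Ba/F3-NRAS-G12D); cleaved PARP, cleaved caspase 3, bcl-2 and MCL1 detected by western blot with actin as loading control.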
(In western blotting, separated proteins are transferred to a membrane and probed.)

The target in data set [5] is Mitogen-activated protein kinase 14 (Homo sapiens) (UniProt Q16539). As to the kind of experiment: Inhibition of human p38alpha at 1 uM relative to control.
For data set [6], the target named is Tyrosine-protein kinase Blk (Homo sapiens) (UniProt P51451). Nature of the data set: Inhibition of human BLK at 1 uM relative to control.
The nature of data set [7]: AUClast in mouse at 10 mg/kg, po. In kind it is ADME, organism-based. Further details: dose 10 mg/kg, time 0 - last, route oral. To be noted: in vivo.
The nature of data set [8]: Cmax in mouse at 10 mg/kg, po. It is filed as ADME, organism-based. Details: dose 10 mg/kg, route oral. Particulars: in vivo.
In data set [9] the target is Tyrosine-protein kinase JAK1 (Homo sapiens) (UniProt P23458). Nature of the data set: Inhibition of human JAK1 at 1 uM relative to control.
Data set [10] concerns BaF3. Nature of the data set: Antileukemic activity against mouse BA/F3 cells harboring NRAS-G12D mutant allografted in immunodeficient mouse assessed as median survival time at 15 mg/kg/day, po qd administered on day 6 post implantation (reference value: 23 days). In kind it is functional.
For data set [11], the target named is Tyrosine-protein kinase Fyn (Homo sapiens) (UniProt P06241). Nature of the data set: Inhibition of human FYN at 1 uM relative to control.
Data set [12] deals with Tyrosine-protein kinase Lyn (Homo sapiens) (UniProt P07948). To be noted: 1 uM.
In data set [13] the test system is BaF3. As to the kind of experiment: Induction of apoptosis in mouse BA/F3 cells expressing NRAS-G12D mutant assessed as decrease in bcl2 levels at 1 uM after 24 hrs by Western blot analysis. In kind it is functional, cell-based. In short, it runs like this:
as §1

Each structure is given as a SMILES string. Activity calls are given as the source filed them. No cut-off for these calls is given here.

One may read the inhibition as the percentage by which the read-out fell short of the control. As a reminder, the AUC(0-t) is exposure summed from dosing to a finite time, without extrapolation to infinity. A high value points to more exposure. For orientation: Cmax means the maximum level reached in the sampled fluid or tissue.

Chain of Tyrosine-protein kinase Yes (Homo sapiens) (P07947 2-543 limits assumed): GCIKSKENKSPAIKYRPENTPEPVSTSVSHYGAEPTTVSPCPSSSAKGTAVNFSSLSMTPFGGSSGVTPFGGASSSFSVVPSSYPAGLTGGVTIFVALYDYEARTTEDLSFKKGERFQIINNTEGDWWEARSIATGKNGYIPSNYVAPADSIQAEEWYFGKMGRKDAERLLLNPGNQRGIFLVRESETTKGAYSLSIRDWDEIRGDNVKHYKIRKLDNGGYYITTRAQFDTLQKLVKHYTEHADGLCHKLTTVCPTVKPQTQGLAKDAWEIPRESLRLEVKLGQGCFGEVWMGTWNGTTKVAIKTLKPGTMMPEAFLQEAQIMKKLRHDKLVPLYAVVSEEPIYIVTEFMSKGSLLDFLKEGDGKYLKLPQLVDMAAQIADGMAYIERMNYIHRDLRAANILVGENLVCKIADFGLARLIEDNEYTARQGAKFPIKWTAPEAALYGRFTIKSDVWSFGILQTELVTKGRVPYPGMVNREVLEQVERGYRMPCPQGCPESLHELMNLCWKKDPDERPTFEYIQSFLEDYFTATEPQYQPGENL
Chain of Tyrosine-protein kinase JAK1 (Homo sapiens) (P23458 whole entry): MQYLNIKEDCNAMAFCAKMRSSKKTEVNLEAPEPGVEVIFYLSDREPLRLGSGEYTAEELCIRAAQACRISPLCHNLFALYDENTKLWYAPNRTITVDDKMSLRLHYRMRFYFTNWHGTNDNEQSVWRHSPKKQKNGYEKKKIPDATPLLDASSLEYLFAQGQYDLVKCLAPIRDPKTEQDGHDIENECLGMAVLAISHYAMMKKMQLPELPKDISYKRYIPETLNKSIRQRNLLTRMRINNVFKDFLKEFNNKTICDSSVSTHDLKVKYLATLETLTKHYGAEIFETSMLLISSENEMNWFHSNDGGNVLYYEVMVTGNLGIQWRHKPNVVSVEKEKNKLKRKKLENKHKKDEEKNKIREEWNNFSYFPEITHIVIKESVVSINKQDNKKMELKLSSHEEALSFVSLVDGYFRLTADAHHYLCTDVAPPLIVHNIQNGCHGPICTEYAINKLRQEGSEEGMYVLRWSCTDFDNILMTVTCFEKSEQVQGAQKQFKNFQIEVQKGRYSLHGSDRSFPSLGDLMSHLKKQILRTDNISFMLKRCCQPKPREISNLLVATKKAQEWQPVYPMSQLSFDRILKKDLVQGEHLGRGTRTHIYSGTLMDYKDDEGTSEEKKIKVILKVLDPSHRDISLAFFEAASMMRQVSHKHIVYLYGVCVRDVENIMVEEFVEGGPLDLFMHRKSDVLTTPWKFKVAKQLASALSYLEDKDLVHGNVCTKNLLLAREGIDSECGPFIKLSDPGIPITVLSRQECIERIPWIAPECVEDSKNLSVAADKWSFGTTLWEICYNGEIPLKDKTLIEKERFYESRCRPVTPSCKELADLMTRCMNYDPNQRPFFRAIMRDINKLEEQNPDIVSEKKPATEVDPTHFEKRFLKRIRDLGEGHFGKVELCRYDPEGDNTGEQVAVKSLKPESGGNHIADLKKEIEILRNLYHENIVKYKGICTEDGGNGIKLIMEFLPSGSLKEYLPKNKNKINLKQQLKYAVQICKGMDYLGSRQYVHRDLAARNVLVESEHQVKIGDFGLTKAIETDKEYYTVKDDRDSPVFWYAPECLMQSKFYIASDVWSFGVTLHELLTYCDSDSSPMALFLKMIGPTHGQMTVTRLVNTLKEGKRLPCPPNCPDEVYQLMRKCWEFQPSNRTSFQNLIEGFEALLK
Chain of Ephrin type-B receptor 1 (Homo sapiens) (P54762 whole entry): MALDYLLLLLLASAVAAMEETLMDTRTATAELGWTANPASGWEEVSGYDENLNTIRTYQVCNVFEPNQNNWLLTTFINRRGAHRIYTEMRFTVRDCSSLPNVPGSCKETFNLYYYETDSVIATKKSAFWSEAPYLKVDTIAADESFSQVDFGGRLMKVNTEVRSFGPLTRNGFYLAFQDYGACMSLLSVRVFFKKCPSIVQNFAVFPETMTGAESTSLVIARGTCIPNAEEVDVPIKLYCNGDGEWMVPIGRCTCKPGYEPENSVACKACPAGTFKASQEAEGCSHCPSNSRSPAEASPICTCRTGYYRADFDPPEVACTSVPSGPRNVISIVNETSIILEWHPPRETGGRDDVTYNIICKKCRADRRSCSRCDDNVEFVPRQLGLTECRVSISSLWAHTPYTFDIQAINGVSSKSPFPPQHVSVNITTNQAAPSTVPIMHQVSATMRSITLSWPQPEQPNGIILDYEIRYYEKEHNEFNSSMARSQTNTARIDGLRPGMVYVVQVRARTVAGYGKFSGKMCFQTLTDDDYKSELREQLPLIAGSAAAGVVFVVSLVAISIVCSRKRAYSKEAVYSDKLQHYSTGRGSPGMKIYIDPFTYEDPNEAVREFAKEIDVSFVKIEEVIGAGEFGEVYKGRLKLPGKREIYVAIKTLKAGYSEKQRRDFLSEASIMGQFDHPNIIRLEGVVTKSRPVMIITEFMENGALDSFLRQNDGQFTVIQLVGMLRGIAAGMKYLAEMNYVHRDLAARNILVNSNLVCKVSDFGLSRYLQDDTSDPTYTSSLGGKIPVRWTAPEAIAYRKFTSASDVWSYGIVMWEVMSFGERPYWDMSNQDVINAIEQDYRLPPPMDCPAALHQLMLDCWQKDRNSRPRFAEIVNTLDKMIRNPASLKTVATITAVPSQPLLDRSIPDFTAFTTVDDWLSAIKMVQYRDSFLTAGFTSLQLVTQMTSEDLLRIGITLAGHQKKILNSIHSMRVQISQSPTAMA
Chain of Epithelial discoidin domain-containing receptor 1 (Homo sapiens) (Q08345 whole entry, the tested form may be a part): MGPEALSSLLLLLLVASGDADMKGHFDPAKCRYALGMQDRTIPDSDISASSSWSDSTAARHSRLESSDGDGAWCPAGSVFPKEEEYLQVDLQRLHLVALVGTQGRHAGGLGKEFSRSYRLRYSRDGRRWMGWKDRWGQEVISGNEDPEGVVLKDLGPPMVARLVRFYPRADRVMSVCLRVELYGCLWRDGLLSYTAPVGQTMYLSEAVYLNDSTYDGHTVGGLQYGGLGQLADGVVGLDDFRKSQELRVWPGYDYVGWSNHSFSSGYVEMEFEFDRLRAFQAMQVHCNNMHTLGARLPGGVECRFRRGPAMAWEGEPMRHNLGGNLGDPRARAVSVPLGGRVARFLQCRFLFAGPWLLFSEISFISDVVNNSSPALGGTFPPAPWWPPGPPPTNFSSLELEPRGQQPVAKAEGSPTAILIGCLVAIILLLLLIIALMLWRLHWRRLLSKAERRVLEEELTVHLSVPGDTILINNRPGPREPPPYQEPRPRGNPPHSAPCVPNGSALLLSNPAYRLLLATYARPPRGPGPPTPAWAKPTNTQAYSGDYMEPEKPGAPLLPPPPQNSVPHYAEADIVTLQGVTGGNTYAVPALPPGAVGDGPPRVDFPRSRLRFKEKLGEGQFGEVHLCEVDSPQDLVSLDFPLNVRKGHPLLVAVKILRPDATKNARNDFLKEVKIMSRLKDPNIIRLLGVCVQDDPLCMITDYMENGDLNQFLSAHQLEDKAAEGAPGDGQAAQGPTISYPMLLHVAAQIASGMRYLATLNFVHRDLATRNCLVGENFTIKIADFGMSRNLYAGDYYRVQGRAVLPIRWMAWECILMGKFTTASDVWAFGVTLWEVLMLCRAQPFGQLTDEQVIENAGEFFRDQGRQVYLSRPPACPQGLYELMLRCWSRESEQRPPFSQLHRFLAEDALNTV
Chain of Tyrosine-protein kinase Fyn (Homo sapiens) (P06241 2-537 limits assumed): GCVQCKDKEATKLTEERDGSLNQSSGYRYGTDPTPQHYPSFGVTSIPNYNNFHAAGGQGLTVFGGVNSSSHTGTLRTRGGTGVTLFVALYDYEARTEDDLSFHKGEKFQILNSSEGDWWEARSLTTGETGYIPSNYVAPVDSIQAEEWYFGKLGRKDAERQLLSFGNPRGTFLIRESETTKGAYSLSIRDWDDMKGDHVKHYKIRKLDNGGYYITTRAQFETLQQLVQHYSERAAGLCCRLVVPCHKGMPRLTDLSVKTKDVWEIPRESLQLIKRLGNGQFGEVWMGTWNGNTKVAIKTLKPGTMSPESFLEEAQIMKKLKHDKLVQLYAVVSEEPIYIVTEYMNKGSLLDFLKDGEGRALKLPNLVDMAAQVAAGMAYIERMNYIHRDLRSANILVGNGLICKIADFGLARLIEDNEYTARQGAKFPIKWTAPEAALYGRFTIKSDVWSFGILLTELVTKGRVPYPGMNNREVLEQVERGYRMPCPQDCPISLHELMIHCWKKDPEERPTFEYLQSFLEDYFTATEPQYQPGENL
Chain of Tyrosine-protein kinase Blk (Homo sapiens) (P51451 2-505 limits assumed): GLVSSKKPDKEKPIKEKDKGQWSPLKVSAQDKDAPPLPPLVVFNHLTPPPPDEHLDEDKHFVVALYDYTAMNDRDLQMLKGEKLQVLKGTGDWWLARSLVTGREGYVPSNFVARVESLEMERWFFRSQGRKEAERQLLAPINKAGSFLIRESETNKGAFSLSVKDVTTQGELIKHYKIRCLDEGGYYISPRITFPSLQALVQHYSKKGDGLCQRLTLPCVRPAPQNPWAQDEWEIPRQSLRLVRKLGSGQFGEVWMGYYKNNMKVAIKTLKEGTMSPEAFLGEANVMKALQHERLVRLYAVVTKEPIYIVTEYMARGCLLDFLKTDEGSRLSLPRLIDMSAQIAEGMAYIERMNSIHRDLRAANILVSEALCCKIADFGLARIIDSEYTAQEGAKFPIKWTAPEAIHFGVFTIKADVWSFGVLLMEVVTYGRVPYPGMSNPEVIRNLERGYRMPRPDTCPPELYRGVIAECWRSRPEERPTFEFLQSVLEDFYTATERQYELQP
Chain of Mitogen-activated protein kinase 14 (Homo sapiens) (Q16539 whole entry): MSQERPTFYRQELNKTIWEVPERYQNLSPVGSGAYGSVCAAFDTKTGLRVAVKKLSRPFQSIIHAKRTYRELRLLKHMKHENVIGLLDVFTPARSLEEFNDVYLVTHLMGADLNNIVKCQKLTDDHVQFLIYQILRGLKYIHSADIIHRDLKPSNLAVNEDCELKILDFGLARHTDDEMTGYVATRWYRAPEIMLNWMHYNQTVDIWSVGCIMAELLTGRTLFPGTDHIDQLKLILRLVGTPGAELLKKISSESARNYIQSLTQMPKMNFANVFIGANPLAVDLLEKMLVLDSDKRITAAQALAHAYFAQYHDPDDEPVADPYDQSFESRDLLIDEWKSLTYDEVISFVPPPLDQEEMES

On to `Cc1ccc(NC(=O)c2cccc(C(F)(F)F)c2)cc1N1Cc2cnc(N)nc2N(C)C1=O`, for which the inhibition in data set [1] was 97.8%; in data set [2] it was 96.9%; in data set [3], 99.7%; in data set [5] it was 98.9%; in data set [6], 95.9%; in data set [9], 94.9%. For the same compound, the figures for the inhibition in [11] and in data set [12] were 99.2% and 99.4%, respectively. Also, in the data set with BaF3 [4], the outcome was Active. The compound also registered an AUC(0-t) in [7] of 36.4 µg·h/mL. In data set [8], this compound returned a Cmax of 2.41 µg/mL. In addition, in the data set with BaF3 [10], the MSD was found to be 29 days.

On to `CC(=O)N1CCN(c2ccc(Nc3ncc4c(n3)N(C)C(=O)N(c3cc(NC(=O)c5cccc(C(F)(F)F)c5)ccc3C)C4)cn2)CC1`, for which the outcome in the data set with BaF3 [13] was Active.

(Values after ChEMBL document CHEMBL4196175, “First SAR Study for Overriding NRAS Mutant Driven Acute Myeloid Leukemia” (J Med Chem, 2018).)
